Rows were chosen to be rich in hits. Some 0.92% of all compounds tested hit in one or more screens of this group.
MLL AF4-AF9 inh: blocks AF4 peptide binding to human AF9 | 0.47% of 350,000 active | P42568 | inhibition, % at 10 µM | AlphaScreen, biotin-AF4 peptide binding to FLAG-AF9;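 active means every replicate reaching a set inhibition limit, whatever the replicate mean, cut at about 25% in these data; inconclusive means mean inhibition reaches that limit but some replicates miss it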
Target sequence (P42568 whole entry, looked up): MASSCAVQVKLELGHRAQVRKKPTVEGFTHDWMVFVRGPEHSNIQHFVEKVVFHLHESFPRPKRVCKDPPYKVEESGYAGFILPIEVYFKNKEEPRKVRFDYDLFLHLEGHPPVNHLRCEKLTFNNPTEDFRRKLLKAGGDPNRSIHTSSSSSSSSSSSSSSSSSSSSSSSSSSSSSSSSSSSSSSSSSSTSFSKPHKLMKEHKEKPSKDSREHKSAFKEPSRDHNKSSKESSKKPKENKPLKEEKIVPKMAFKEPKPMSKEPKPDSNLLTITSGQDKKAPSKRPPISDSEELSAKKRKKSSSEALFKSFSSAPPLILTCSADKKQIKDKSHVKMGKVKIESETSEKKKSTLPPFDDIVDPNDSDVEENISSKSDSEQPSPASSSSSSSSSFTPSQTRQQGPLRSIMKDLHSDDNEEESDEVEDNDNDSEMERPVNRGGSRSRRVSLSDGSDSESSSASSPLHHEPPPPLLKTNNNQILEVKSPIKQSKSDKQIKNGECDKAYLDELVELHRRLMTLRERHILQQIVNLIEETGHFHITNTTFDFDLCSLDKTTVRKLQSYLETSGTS
N-glyco inh: blocks N-linked glycosylation in D54 reporter cells. D54 ERlucT glycosylation luciferase reporter, 24 h; percent of 100 nM tunicamycin response. reporter increase, % at 12.5 µM. 0.23% of 360,000 active;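 active means mean luciferase reporter signal, scaled so untreated is 0 and the glycosylation-blocking control 100, at or above a set limit in every replicate; inconclusive means mean reaches the limit but not every replicate does; inactive means mean below the limit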;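 further: luciferase carries N-glycosylation sites so blocking glycosylation raises the light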
FN deposition inh: fibronectin deposition inhibition; AH1F fibroblasts, Alexa488-fibronectin deposition fluorescence, overnight; inhibition, % at 12.6 µM; 0.086% of 350,000 active; AID 743247;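 active means mean inhibition across replicates of 30% or more, regardless of how many single replicates reach that level; inconclusive means mean under 30% yet at least half of replicates reach 30%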
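Assay system: AH1F fibroblast monolayer, labelled fibronectin deposition. Amount: 10000 cells per well. Also added: labelled fibronectin 24 nM. Compound: single-point pinned compound. Incubation: cell attachment 1 h, compound and FN exposure overnight. Detection: fluorescence after three HBSS washes, excitation 485 nm, emission 525 nm. Read-out: inhibition of fibronectin deposition signal.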
RAD52 inh: RAD52 (human) annealing inhibition | 0.46% of 360,000 active | AID 651710 | inhibition, % at 18.7 µM | P43351 | recombinant RAD52 DNA annealing, FRET fluorescence;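 active means every replicate showing at least 50% inhibition; inconclusive means mean inhibition at least 50% but not in every replicate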
RAD54 branch: inhibitors of human RAD54 branch migration; 0.14% of 360,000 active; Q92698; inhibition, % at 10.4 µM; AID 602329; RAD54 Holliday junction branch migration, FAM/BHQ fluorescence;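 active means mean normalized replicate activity at least 40 and at least half of replicates scoring 40 or more; inconclusive means only one of the two criteria met; inactive means mean below 40 and under half of replicates reaching 40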;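 further: inhibitors cause a drop in the FAM fluorescence signal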
Hits are given with their value; – = inactive; ? = inconclusive; · = no result shown.

SMILES | MLL AF4-AF9 inh | N-glyco inh | FN deposition inh | RAD52 inh | RAD54 branch
CN(C)C(=O)[C@H]1[C@H](CO)[C@H]2Cn3c(ccc(C4=CCCCC4)c3=O)[C@@H]1N2C | – | · | · | 63 | –
CCCNC(=O)N1CC2(CN(Cc3cccc(F)c3)C2)c2c([nH]c3cc(OC)ccc23)[C@H]1CO | 26 | · | – | – | ·
O=S(=O)(c1ccccc1F)N1CC[C@@H]2[C@H]1c1cc(-c3ccccc3)ccc1N[C@@H]2CO | – | · | – | – | –
C[C@H]1COCc2cnnn2CC[C@H](Cc2ccccc2)C(=O)N1 | · | · | – | · | ·
CCOc1ccc2nc(NCCNC(=O)Nc3ccccc3)c(C#N)cc2c1 | · | – | – | · | –
O=C1O[C@@H](c2ccccc2)[C@@H](c2ccccc2)N2[C@@H](c3ccccc3OCCO)[C@]3(C(=O)Nc4ccc(C#CCCO)cc43)[C@@H](C(=O)N3CCCCCCC3)[C@H]12 | – | · | · | 73 | –
COc1ccc2c3c([nH]c2c1)[C@@H](CO)N(C(=O)Nc1cccc(F)c1)CC31CCN(CC2CC2)CC1 | 25.4 | · | · | – | ·
COc1cc(C=c2c3ccccc3n3c2cc(-c2ccccc2)[n+]3C)cc(OC)c1OC | 29 | – | – | – | ·
COc1ccc2c3c([nH]c2c1)[C@H](CO)N(C(=O)Nc1cccc(F)c1)CC31CN(CC2CC2)C1 | 28.9 | · | – | – | ·
CN(C)CC#Cc1ccc([C@H]2[C@@H](CO)N3CCCCN(CC4CCOCC4)C[C@H]23)cc1 | – | · | · | 62 | –
COc1cc(CN2CC3(CN(C(C)=O)C3)c3c([nH]c4cc(OC)ccc34)[C@H]2CO)cc(OC)c1 | – | · | · | · | ·
C[C@H](CO)N1C[C@H](C)[C@H](CN(C)C(=O)Nc2cccc3ccccc23)Oc2ccc(NC(=O)Nc3ccccc3)cc2CC1=O | – | · | · | – | –
CN(C)c1ccc(C(=S)Nc2ccccc2)cc1 | – | – | – | – | ·
CC(C)c1cccc(-c2ccc3c(c2)S(=O)(=O)c2cccc(C(=O)NCc4ccccc4Cl)c2C3=O)c1 | · | 197 | · | · | –
CCOC(=O)c1c(NC(C)=O)sc2c1CCN(Cc1ccccc1)C2 | – | – | – | – | –
Cn1ccc2c(-c3ccc(F)cc3F)cc3c(c21)C1CCC3C1 (centres undefined) | – | – | – | – | –
C[C@H]1CN([C@@H](C)CO)C(=O)c2cc(NC(=O)Nc3ccc4c(c3)OCO4)ccc2O[C@@H]1CN(C)Cc1ccc(-c2ccccc2)cc1 | – | · | · | – | –
CC(C)Nc1ccc(C(CC(N)=O)NC(=O)Cc2ccc(Cl)cc2)cc1[N+](=O)[O-] (centres undefined) | – | 41 | – | – | –
CN(CCc1ccccc1)C(=O)c1ccc(NC(=O)Cc2cccc(NC(=O)C3CCN(C(=O)C4CCC4)CC3)c2)cc1 | – | – | – | – | –
O=C(CSc1c2c(nc3ccc(Cl)cc13)CCCC2)N1CCN(C(=O)c2ccco2)CC1 | – | 41.2 | – | – | ·
COc1ccc2c(c1)[C@H]1[C@H](CO2)[C@H](c2ccccc2)[C@]2(C)C(=O)Nc3cc(F)ccc3C(=O)N12 | – | 41 | – | – | –
COc1ccc2c3c(n(C)c2c1)[C@@H](CO)N(C(=O)Nc1ccc(F)cc1)CC31CCN(Cc2cccnc2)CC1 | 39 | · | · | · | ·
COc1cccc(NC(=O)N(C)C[C@@H]2OCc3cn(nn3)CCCC(=O)N([C@@H](C)CO)C[C@@H]2C)c1 | · | · | – | · | ·
COc1ccc(C#Cc2ccc([C@@H]3[C@H]4CN(C(=O)Nc5cccc(F)c5)CCCCN4[C@H]3CO)cc2)cc1 | · | · | · | – | –
CN(C)CCCn1c(=O)n(Cc2ccco2)c(=O)c2c3c(sc21)CCCCC3 | · | – | – | – | ·
SMILES | MLL AF4-AF9 inh | N-glyco inh | FN deposition inh | RAD52 inh | RAD54 branch
Cc1ccc(C(=O)N/C(=C\c2ccco2)C(=O)NCCc2c[nH]c3ccccc23)cc1 | – | 30.3 | – | – | ·
CCOC(=O)c1ccc(Nc2nc(N)c3cc(OC)c(OC)cc3n2)cc1 | · | – | · | · | ?
COc1ccc(NC(=O)N2C[C@@H]3N[C@H](C2)C3c2ccc(-c3ccncc3)cc2)cc1 (some centres undefined) | · | · | – | · | ·
COc1ccc2c(c1)OC[C@H]1[C@H]2N2C(=O)c3ccc(F)cc3NC(=O)[C@@]2(C)[C@H]1c1ccccc1 | · | – | – | – | –
N=C(N)SCc1cn(-c2ccccc2)nc1-c1ccc(Br)cc1 | 33 | – | – | – | ·
CC(C)(C)[S@](=O)N1Cc2cc(C(=O)NCCN3CCCCC3)nc(-c3cccc(-c4cccc(C#N)c4)c3)c2[C@@H]1CCO | – | · | – | – | –
CCCC(O)C#Cc1cnc2c(c1)C(=O)N([C@H](C)CO)C[C@H](C)[C@H](CN(C)S(=O)(=O)c1ccc(OC)cc1)O2 (some centres undefined) | – | · | – | – | –
CN1C(=O)c2cc(NC(=O)C3CCOCC3)ccc2OC[C@@H]2O[C@@H](CC(=O)O)CC[C@@H]21 | – | · | – | – | –
COc1ccc2c3c(n(C)c2c1)[C@@H](CO)N(CC1CCCC1)CC31CCN(C(=O)CN(C)C)CC1 | – | · | · | – | ·
Cc1cc2cc(C=C(C#N)C#N)c(Cl)nc2cc1C | – | 38 | – | – | –
C[C@@H]1CN([C@@H](C)CO)C(=O)Cc2cc(N(C)C)ccc2O[C@H]1CN(C)S(=O)(=O)c1ccc(Cl)cc1 | – | · | · | – | –
COc1cc(C(=O)OCC#N)ccc1OCc1c(C)noc1C | – | 30.7 | – | – | –
COc1ccc2c(c1)[C@H]1[C@H](CO2)[C@H](c2ccccc2)[C@]2(C)C(=O)Nc3ccccc3C(=O)N12 | – | 67 | – | – | –
N#Cc1ccc(C23OCCN2CCn2c3c3ccccc3[n+]2[O-])cc1 (centres undefined) | 48 | – | – | – | –
CC(=O)N(C)C[C@@H]1Oc2cc(C3=CCCC3)ccc2S(=O)(=O)N([C@@H](C)CO)C[C@@H]1C | – | · | – | – | –
COC(=O)C1Cc2c([nH]c3ccccc23)C2(CCN(Cc3ccccc3)CC2)N1 (centres undefined) | 30 | – | · | – | –
Cc1ccc(S(=O)(=O)N(C)C[C@@H]2OCCCC[C@@H](C)Oc3ccc(NS(=O)(=O)c4ccc(F)cc4)cc3C(=O)N([C@@H](C)CO)C[C@@H]2C)cc1 | – | · | – | – | –
CCC(C)(C)NC(=O)C(OC(=O)c1ccco1)c1ccccc1OC (centres undefined) | · | – | 31 | · | –
CN(c1ccc(Cl)cc1)c1cc2c(c3c1ccn3C)C1CCC2C1 (centres undefined) | – | – | – | – | –
CN(C)CC#Cc1ccc([C@@H]2[C@@H](CO)N3CCCCN(CC4CC4)C[C@@H]23)cc1 | 26 | · | · | 71 | –
CCN1CCC[C@H]1CNC(=O)c1c(OC)ccc(Br)c1OC | – | – | – | – | –
COc1cccc(C(=O)NC2CCCN(C3Cc4ccccc4C3)C2)c1OC (centres undefined) | 26 | – | – | – | –
C[C@@H]1CCCCO[C@@H](CN(C)Cc2ccc3c(c2)OCO3)[C@@H](C)CN([C@@H](C)CO)C(=O)c2cc(NC(=O)Nc3ccc4c(c3)OCO4)ccc2O1 | – | · | – | 55 | –
C[C@H]1CN([C@@H](C)CO)C(=O)c2cc(C#CCN(C)C)cnc2O[C@@H]1CN(C)Cc1cccc(F)c1 | – | · | – | – | ·
C[C@@H]1CN([C@H](C)CO)C(=O)c2cccc(NC(=O)Nc3ccc(C(F)(F)F)cc3)c2O[C@@H]1CN(C)CC1CCCCC1 | – | · | · | 57 | –
SMILES | MLL AF4-AF9 inh | N-glyco inh | FN deposition inh | RAD52 inh | RAD54 branch
O=C1C(SCCO)=C(SCCO)C(=O)c2ccccc21 | – | – | 43 | – | –
COc1cccc(C2CC(=O)NC(SC)=C2C#N)c1 (centres undefined) | 25 | – | – | – | –
C[C@H]1CCCCO[C@@H](CN(C)C(=O)Nc2ccc(C(F)(F)F)cc2)[C@@H](C)CN([C@@H](C)CO)C(=O)c2cc(NC(=O)C3CCCCC3)ccc2O1 | – | · | · | – | –
COc1ccc2c3c(n(C)c2c1)[C@H](CO)N(CC1CC1)CC31CCN(C(=O)CN(C)C)CC1 | – | · | · | 54 | ·
Cc1cc(C)cc(C(=O)NC(CC(N)=O)c2ccc(NC3CCCCCCCCCCC3)c([N+](=O)[O-])c2)c1 (centres undefined) | – | – | – | – | –
CS(=O)(=O)c1cccc(C(=O)Nc2ccc(-c3nc4ccccc4[nH]3)cc2)c1 | – | 46 | – | – | –

Source: PubChem
